Assay results from PubChem BioAssay.
Results filed as inconclusive are left out.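 The calls were made as follows, unless noted: active = cell viability at or below a set limit in both duplicate runs, the limit being the all-compound median minus 4 SD (cut at about 23% in these data, passing the limit was not always enough); inconclusive = no clear call, values can overlap the other calls; inactive = the rest.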

Key:
[1] = S. cerevisiae growth inhibition in permissive medium (OD615), pilot counter-assay for S. cerevisiae lifespan shortening project, permissive growth control (AID 705;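 active = growth inhibition above 25% in both replicates, a cutoff set 3 SD above the mean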); details: OD615, 24 h, at 10 µM, active compounds read high
Procedure, shortened: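 Timing: 24 h exposure, 30 °C / Material: Saccharomyces cerevisiae strain carrying genetically modified DeaD replicative-lifespan system / Signal: OD at 615 nm / Compound: 10 µM single dose, 0.25% DMSO / Medium: SC raffinose/galactose permissive medium / Evaluation: reduction in yeast growth (OD615)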

[2] = S. cerevisiae growth inhibition in restrictive medium, OD615, pilot screen, restrictive growth control, yeast lifespan reduction project (AID 706;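 active = growth inhibition above a set limit, 3 SD over mean compound inhibition, in both replicates, cut at about 43% in these data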;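 also: modified DeaD lifespan yeast strain shifted to restrictive glucose medium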); details: OD615, 48 h, at 10 µM, active compounds read high
Procedure, shortened: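 System: Engineered S. cerevisiae DeaD strain | Detection: OD615 | Buffer or medium: CSMM-D glucose medium | Doses: 10 µM compound, 0.25% DMSO | Timing: 4 h pre-growth plus 48 h compound exposure, 30 °C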

[3] = doxorubicin toxicity protection in MRP-1 cells – H69AR cells, CellTiter-Glo, duplicate, MRP-1 activator project, pilot screen (AID 807;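 active = viability increase at or above a cutoff of the median across tested compounds plus 3 SD, cut at about 8.5% in these data, passing the limit was not always enough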;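 also: compound pretreatment 18-22 h then 72 h combined with doxorubicin; 0% = doxorubicin alone and 100% = vehicle without doxorubicin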); details: H69AR viability with doxorubicin, CellTiter-Glo luminescence; at 10 µM; active compounds read high
[4] = viability of HCT116 without oncogenic beta-catenin – human colon tumor cells, pilot screen (AID 823); details: HCT116 beta-catenin knockout viability, CellTiter-Glo, 60 h; at 10 µM; active compounds read low;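 also: 0% = wells killed by 20 µM Hyamine and 100% = untreated DMSO cell wells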
[5] = viability of PTEN-null HCT116 cells – cell-based, HCT116 clonal line, CellTiter-Glo, pilot screen (AID 824;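 active = viability at or below 27.92% in each of two runs, the all-compound median minus 4 SD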;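 also: 0% = 20 µM Hyamine control and 100% = vehicle cell control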); details: HCT116 PTEN-deleted viability, 60 h, at 10 µM, active compounds read low
[6] = RAM signaling pathway blockade in yeast – S. cerevisiae, Pdr1DBD-CYC8 efflux-inhibited sensitized strain, primary screen (AID 1298;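 active = RAM network inhibition above 8.4% in each of two replicates, 3 SD over the compound average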;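 also: 0% = DMSO untreated cells without growth and 100% = 10 µM 1-NA-PP1 full growth; higher means more yeast growth rescued from 5-FOA killing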); details: S. cerevisiae cbk1-as DSE1-URA3 strain, 5-FOA growth OD615, 2 d; at 50 µM; active compounds read high
[7] = RAM pathway blockade in budding yeast – dse1pr::URA3 reporter, 5-FOA selection, pilot screen (AID 869;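 active = inhibition over a set limit, the all-compound mean plus 3 SD, in both replicate runs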;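 also: 0% = DMSO wells with no growth and 100% = 10 µM 1-NA-PP1 with full growth; RAM network block rescues cells from 5-FOA so hits raise OD615 growth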); details: S. cerevisiae dse1pr::URA3 5-FOA growth, OD615, 2 d; at 10 µM; active compounds read high; strain carries analog-sensitive mutant Cbk1 kinase

COC(=O)c1ccc(Nc2ncnc3c2cnn3-c2cccc(C)c2)cc1
inactive: growth inhibition [1] -13% | growth inhibition [2] -25.2% | viability increase [3] -3.78% | viability [4] 109% | viability [5] 93.4% | RAM network inhibition [6] 10.5%

N#Cc1nc(-c2ccc(F)cc2)oc1NCCN1CCOCC1
inactive: growth inhibition [1] -0.47% | growth inhibition [2] -8.75% | viability increase [3] -2.06% | viability [4] 96% | viability [5] 92.3% | RAM network inhibition [6] 7.83%

Cc1cc(C)cc(NC(=O)CSc2nnc(Cn3c(=O)sc4ccccc43)n2C)c1
inactive: growth inhibition [1] -6.84% | growth inhibition [2] -21.8% | viability increase [3] -2.93% | viability [4] 98.2% | viability [5] 94.9% | RAM network inhibition [6] 1.37%

Cn1c(Cn2c(=O)sc3ccccc32)nnc1SCC(=O)Nc1ccc(F)cc1
inactive: growth inhibition [1] -6.3% | growth inhibition [2] -13.1% | viability increase [3] -0.7% | viability [4] 105% | viability [5] 97.8% | RAM network inhibition [6] 5.95%

CCC(C)(C(=O)NC1CCCC1)N(CC1CCCO1)C(=O)CNC(=O)c1ccccc1 (stereo unspecified)
inactive: growth inhibition [1] -6.16% | growth inhibition [2] -12.3% | viability increase [3] -2.92% | viability [4] 98.2% | viability [5] 93% | RAM network inhibition [6] 1.24%

CCOC(=O)C1CCN(C(C(=O)NC2CCCCC2)c2ccc(OC)cc2)CC1 (stereo unspecified)
inactive: growth inhibition [1] -4.53% | growth inhibition [2] -11.7% | viability increase [3] -1.91% | viability [4] 93.2% | viability [5] 88.6% | RAM network inhibition [6] 3.74%

CC(C)c1ccc(OC(=O)NCCO)cc1
inactive: growth inhibition [1] 4.54% | growth inhibition [2] -4.21% | viability increase [3] 0.33% | viability [4] 98.9% | viability [5] 104% | RAM network inhibition [6] 4.79%

O=C1CCC(C(=O)NC2(C(=O)NC3CCCCC3)CCCCC2)N1 (stereo unspecified)
inactive: growth inhibition [1] -0.36% | growth inhibition [2] -2.28% | viability increase [3] 0.85% | viability [4] 99.6% | viability [5] 104% | RAM network inhibition [6] 1%

Cc1cccc(-c2nc(CS(=O)CC(=O)N3CCN(C)CC3)c(C)o2)c1 (stereo unspecified)
inactive: growth inhibition [1] -8.17% | growth inhibition [2] -8.82% | viability increase [3] -1.78% | viability [4] 95.9% | viability [5] 99.5% | RAM network inhibition [6] 2.3%

COc1ccccc1S(=O)(=O)Cc1ccc(C(=O)NCc2cccnc2)o1
inactive: growth inhibition [1] 0.915% | growth inhibition [2] -0.525% | viability increase [3] -1.11% | viability [4] 97.8% | viability [5] 94.9% | RAM network inhibition [6] 2.56%

CCOc1cc(-c2nc(-c3ccc(OC)cc3)no2)cc(OCC)c1OCC
inactive: growth inhibition [1] -4.43% | growth inhibition [2] -2.33% | viability increase [3] -3.25% | viability [4] 93.9% | viability [5] 89.5% | RAM network inhibition [6] 9.91%

Cc1ccc(OCC(=O)Nc2ccc(O)c(-c3nc4ccccc4o3)c2)cc1
inactive: growth inhibition [1] -10% | growth inhibition [2] -14.9% | viability increase [3] -7.57% | viability [4] 38.8% | viability [5] 54% | RAM network inhibition [6] 2.6%

COc1ccc(CCn2c(N)c(S(=O)(=O)c3cccs3)c3nc4ccccc4nc32)cc1OC
inactive: growth inhibition [1] -4.55% | growth inhibition [2] -27.6% | viability increase [3] -2.53% | viability [4] 91.6% | viability [5] 85.1% | RAM network inhibition [6] 8.59%

Cc1cc(=S)cc(C)n1CCCn1ccnc1
inactive: growth inhibition [1] -1.13% | growth inhibition [2] -26.5% | viability increase [3] -0.81% | viability [4] 103% | viability [5] 99.7% | RAM network inhibition [6] 3.26%

O=C(NCc1ccccc1Cl)C1CCN(C(=O)c2sccc2-n2cccc2)CC1
inactive: growth inhibition [1] -17.6% | growth inhibition [2] -12% | viability increase [3] -2.65% | viability [4] 99.2% | viability [5] 86.8% | RAM network inhibition [6] 8.69%

CCSC1=C(C#N)C(c2cccc(O)c2)CC(=O)N1 (stereo unspecified)
inactive: growth inhibition [1] -2.26% | growth inhibition [2] -11% | viability increase [3] -1.66% | viability [4] 98.2% | viability [5] 97.1% | RAM network inhibition [6] 3.85%

O=C(OCC1COc2ccccc2O1)c1c(F)cccc1F (stereo unspecified)
inactive: growth inhibition [1] -5.97% | growth inhibition [2] -0.835% | viability increase [3] 2.01% | viability [4] 93% | viability [5] 95.8% | RAM network inhibition [6] 7.73%

CCCCOc1ccc(S(=O)(=O)Nc2cc(OC)ccc2OC)cc1
inactive: growth inhibition [1] -1.52% | growth inhibition [2] -16.5% | viability increase [3] 0.92% | viability [4] 54.8% | viability [5] 71.3% | RAM network inhibition [6] 7.83%

O=C(Nc1nc(-c2nc3ccccc3s2)cs1)C1COc2ccccc2O1 (stereo unspecified)
inactive: growth inhibition [1] 2.93% | growth inhibition [2] -0.5% | viability increase [3] -2.5% | viability [4] 96.8% | viability [5] 91.3% | RAM network inhibition [6] 2.13%

COc1cc(OC)c(NS(=O)(=O)c2coc(C(N)=O)c2)cc1Cl
inactive: growth inhibition [1] -4.63% | growth inhibition [2] -4.55% | viability increase [3] -3.53% | viability [4] 105% | viability [5] 95.8% | RAM network inhibition [6] 6.88%

COc1ccccc1CCNC(=O)CSc1nc(-c2ccco2)cc(C(F)(F)F)n1
inactive: growth inhibition [1] -13.3% | growth inhibition [2] -5.15% | viability increase [3] -1.65% | viability [4] 102% | viability [5] 93.7% | RAM network inhibition [6] 6.42%

COc1ccc(C(=O)n2nc(C)cc2C)cc1Br
inactive: growth inhibition [1] -8.38% | growth inhibition [2] -1.95% | viability increase [3] -0.08% | viability [4] 101% | viability [5] 99.3% | RAM network inhibition [6] -0.42%

CCOC(=O)C1CCN(S(=O)(=O)C(F)(F)c2nc3ccccc3s2)CC1
inactive: growth inhibition [1] -10.6% | growth inhibition [2] -6.5% | viability increase [3] -2.27% | viability [4] 82.2% | viability [5] 87.5% | RAM network inhibition [6] 5.28%

CCOC(=O)c1c(NC(=O)c2ccc(Br)o2)sc(C)c1CC
inactive: growth inhibition [1] 1.51% | growth inhibition [2] -8.3% | viability increase [3] -0.6% | viability [4] 73.8% | viability [5] 70.3% | RAM network inhibition [6] 9.97%

O=C(Nc1c(C(=O)Nc2ccccc2)cnn1-c1ccccc1)c1ccco1
inactive: growth inhibition [1] -3.7% | growth inhibition [2] -2.03% | viability increase [3] -4.51% | viability [4] 94.4% | viability [5] 94.3% | RAM network inhibition [6] 2.51%

CCOc1ccc(-n2c(SCC(N)=O)nc3c([nH]c4ccccc43)c2=O)cc1
inactive: growth inhibition [1] -16.6% | growth inhibition [2] 2.87% | viability increase [3] -2.27% | viability [4] 62.5% | viability [5] 71.4% | RAM network inhibition [6] 11.2%

COc1ccc(C(=O)CSc2nnc(-c3ccccc3)o2)cc1
inactive: growth inhibition [1] 4.92% | growth inhibition [2] 15.3% | viability increase [3] -0.88% | viability [4] 95.6% | viability [5] 88.8% | RAM network inhibition [6] 7.56%

Cn1c(C(C#N)/C(=N\S(=O)(=O)c2cccs2)c2ccccc2)nc2ccccc21 (stereo unspecified)
inactive: growth inhibition [1] -17.5% | growth inhibition [2] -19.6% | viability increase [3] -1.15% | viability [4] 95.5% | viability [5] 94.7% | RAM network inhibition [6] 6.16%

COc1cc(C(=O)NCCc2cn3ccc(C)cc3n2)cc(OC)c1OC
inactive: growth inhibition [1] -4.97% | growth inhibition [2] 4.06% | viability increase [3] -4.28% | viability [4] 96.5% | viability [5] 95.9% | RAM network inhibition [6] 2.94%

Cn1c(Cn2c(=O)sc3ccccc32)nnc1SCC(=O)Nc1ccccc1
inactive: growth inhibition [1] -7.53% | growth inhibition [2] -2.15% | viability increase [3] -1.41% | viability [4] 99.5% | viability [5] 98.1% | RAM network inhibition [6] 13%

O=C(c1nnc(Cc2ccc(Cl)cc2)o1)N1CCc2ccccc2C1
inactive: growth inhibition [1] -7.83% | growth inhibition [2] 7.34% | viability increase [3] 3.24% | viability [4] 103% | viability [5] 107% | inhibition [7] 0.135% | RAM network inhibition [6] 4.39%

Cc1ccc(N2CCN(c3cc(C)nc4nc(C)nn34)CC2)c(C)c1
inactive: growth inhibition [1] -17.8% | growth inhibition [2] 25.7% | viability increase [3] -2.76% | viability [4] 83.3% | viability [5] 75.8% | inhibition [7] -0.325% | RAM network inhibition [6] 2.52%

CCCC(=O)NC(C)c1nc2ccccc2n1C(C)C (stereo unspecified)
inactive: growth inhibition [1] -10.7% | growth inhibition [2] -16.6% | viability increase [3] 0.47% | viability [4] 97.5% | viability [5] 91.2% | inhibition [7] 0.475% | RAM network inhibition [6] 2.52%

COC(=O)C(C)Sc1nnc(Cc2cc(=O)[nH]c(=O)[nH]2)n1-c1cc(C)ccc1C (stereo unspecified)
inactive: growth inhibition [1] -5.62% | growth inhibition [2] 0.885% | viability increase [3] -1.25% | viability [4] 96% | viability [5] 90.3% | inhibition [7] 1.77% | RAM network inhibition [6] 0.62%

O=C(CC1Oc2ccccc2NC1=O)NCCc1ccccc1 (stereo unspecified)
inactive: growth inhibition [1] -0.525% | growth inhibition [2] 0.925% | viability increase [3] 0.98% | viability [4] 107% | viability [5] 105% | inhibition [7] 2.94% | RAM network inhibition [6] 9.58%

COc1ccc(C(=O)c2oc3ccc(Br)cc3c2NC(C)=O)cc1
inactive: growth inhibition [1] -2.44% | growth inhibition [2] -3.18% | viability increase [3] -3.96% | viability [4] 97.7% | viability [5] 104% | RAM network inhibition [6] 1.07%

CC1(C)Cc2c(sc3c2c(=N)n(Cc2ccco2)c(=O)n3Cc2ccc(Cl)cc2)CO1
inactive: growth inhibition [1] -1.16% | growth inhibition [2] 6.14% | viability increase [3] -4.55% | viability [4] 79.9% | viability [5] 70.6% | inhibition [7] 1.69% | RAM network inhibition [6] 4.49%

Cn1c(=O)c2nnn(/N=C(\c3ccccc3)C3CC3)c2n(C)c1=O
inactive: growth inhibition [1] -11.4% | growth inhibition [2] -15% | viability increase [3] -1.2% | viability [4] 103% | viability [5] 98.7% | RAM network inhibition [6] 2.84%

O=C1C(Cl)=C(N2CCCCCC2)C(=O)N1c1ccccc1
inactive: growth inhibition [1] -12.4% | growth inhibition [2] -16.4% | viability increase [3] -0.88% | viability [4] 91.3% | viability [5] 93.2% | inhibition [7] 0.8% | RAM network inhibition [6] 3.09%
